# Bioassay records (PubChem BioAssay)
# Pyk2 oligo antag = Pyk2 (human) oligomerization antagonism. Q14289. Q293 cells, Pyk2 FERM NanoBiT luminescence; stronger effect = lower value. z-score (the deposit names both 25 µM and 10 µM). 0.83% of 99,000 active. AID 1347419;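 active means Z-score of -3 or lower, scaled per plate to the spread of control and sample wells; inactive means z-score above -3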;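 further: negative z-score means lost luminescence so less FERM oligomerization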
# Target sequence (Q14289 whole entry, looked up): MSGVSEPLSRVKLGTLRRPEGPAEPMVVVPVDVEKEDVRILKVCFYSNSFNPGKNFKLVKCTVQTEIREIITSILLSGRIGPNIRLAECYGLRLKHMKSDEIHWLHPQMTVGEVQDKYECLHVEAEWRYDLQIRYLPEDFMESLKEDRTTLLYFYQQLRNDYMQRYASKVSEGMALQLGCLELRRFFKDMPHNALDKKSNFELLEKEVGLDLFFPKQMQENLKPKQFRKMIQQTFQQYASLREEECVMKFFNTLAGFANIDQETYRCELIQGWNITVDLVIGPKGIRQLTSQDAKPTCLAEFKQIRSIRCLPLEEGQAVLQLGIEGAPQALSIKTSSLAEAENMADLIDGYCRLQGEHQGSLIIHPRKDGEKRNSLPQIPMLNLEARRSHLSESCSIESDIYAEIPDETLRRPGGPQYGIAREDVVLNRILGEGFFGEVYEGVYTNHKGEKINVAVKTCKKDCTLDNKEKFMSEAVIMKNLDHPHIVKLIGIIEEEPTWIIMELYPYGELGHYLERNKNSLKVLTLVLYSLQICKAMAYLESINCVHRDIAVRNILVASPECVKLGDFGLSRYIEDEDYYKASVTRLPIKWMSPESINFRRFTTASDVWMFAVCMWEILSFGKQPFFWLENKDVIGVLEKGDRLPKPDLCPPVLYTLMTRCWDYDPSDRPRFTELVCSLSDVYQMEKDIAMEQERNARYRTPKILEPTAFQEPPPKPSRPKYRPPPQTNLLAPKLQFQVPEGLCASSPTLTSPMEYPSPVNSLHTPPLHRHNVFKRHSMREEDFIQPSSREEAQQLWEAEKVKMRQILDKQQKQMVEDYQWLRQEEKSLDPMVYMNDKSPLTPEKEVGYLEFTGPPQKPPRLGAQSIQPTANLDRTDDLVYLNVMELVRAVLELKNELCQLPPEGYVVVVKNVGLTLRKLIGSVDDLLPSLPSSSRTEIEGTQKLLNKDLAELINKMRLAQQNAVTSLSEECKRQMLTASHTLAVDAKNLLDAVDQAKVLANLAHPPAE
# Fibroblast inh = blocks proliferation of human lung fibroblasts. LL 47 human lung fibroblast viability, ATP luminescence; stronger effect = lower value. viability, % at 10 µM. 1.1% of 85,000 active. AID 719;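 active means viability at or below 50% in the single dose screen; inactive means viability above 50%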;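 further: compound exposure lasted 72 h before the ATP readout; 100% = median luminescence of untreated cell-only wells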
#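 test system = LL 47 human lung fibroblasts | amount = 1,150 fibroblasts seeded per well | medium = 15% FBS in IMEM | times = overnight cell rest, 72 h compound treatment at 37 °C | measured by = CellTiter-Glo luminescence measuring cellular ATP | read-out = viability percentage against median untreated-cell control | benchmarks = cell-only wells, no compound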
# MT1-MMP txn act = MT1-MMP promoter transcription activation; HT1080 MT1-MMP promoter luciferase reporter, luminescence, overnight; stronger effect = higher value; activation factor at 10 µM; 0.16% of 86,000 active; AID 750;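 active means activation factor of at least 2 for MT1-MMP transcription at 10 µM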
# H69AR growth 86K = blocks growth of human H69AR lung tumor cells. H69AR lung tumor viability, ATP luminescence, 72 h; stronger effect = lower value. 6% of 85,000 active. viability, % at 10 µM. AID 598;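 active means viability at or below 40%; inactive means viability above 40%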;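 further: multidrug resistant small cell line overexpressing MRP-1 efflux transporter; 100% = mean luminescence of untreated control wells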
# Jurkat tox 60K = cytotoxic compounds reducing Jurkat cell viability | Jurkat E6.1 viability, ATP luminescence, 48 h | inhibition, % at 4 µM | 1.2% of 56,000 active;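 active means inhibition above the mean inhibition of all tested compounds plus 3 SD, cut at about 28% in these data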
# HUVEC inhibit = human endothelial cell proliferation inhibition. HUVEC proliferation, CellTiter-Glo luminescence, 72 h; stronger effect = lower value. viability, % at 10 µM (by protocol). 1.1% of 86,000 active. AID 648;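 active means viability at or below 30%; inactive means viability above 30%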;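 further: 100% = median luminescence of DMSO-only cell control wells on each plate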
# Numbers without * were called inactive; x = no result shown. This is a sample that favours compounds with a hit; in the whole collection about 5.9% have one here.
SMILES,Pyk2 oligo antag,Fibroblast inh,MT1-MMP txn act,H69AR growth 86K,Jurkat tox 60K,HUVEC inhibit
Cc1ccc(/C=C2/CCc3c([nH]c4ccccc34)C2=O)cc1,0.02,x,x,x,x,x
O=C(c1ccc(O)cc1)c1ccc(Cl)cc1,0.21,x,x,x,x,x
c1ccc(CN2CCN(c3ncnc4c3[nH]c3ccccc34)CC2)cc1,-2.6,72,1.4,46,x,44
CCCc1cc(-c2[nH]ncc2-c2ccc(C(=O)OCC)o2)c(O)cc1O,-2.1,72,1.1,82,6,86
Nc1c(C(=O)C2CC2)sc2nc(-c3cccs3)cc(C(F)(F)F)c12,0.63,101,1.1,12*,x,32
Cc1ccccc1C(=O)N/N=C/c1ccc([N+](=O)[O-])s1,-0.47,64,x,21*,x,7.2*
CCCCN(CCCC)c1nc(OC)nc(-n2nnc(C(C)=O)c2C)n1,-1.9,99,1.1,37*,x,80
Cc1cccc(C)c1NC(=O)NC1(C(=O)NCCCN2CCOCC2)CCCCC1,1.3,98,1.3,81,x,94
CCCn1c(N2CCN(CC(=O)NCc3cccs3)CC2)nc2ccccc21,-0.26,99,1,38*,0,102
O=c1c2ccccc2c(-c2ccccc2)nn1-c1ccc(Cl)c(Cl)c1,-0.22,x,x,x,x,x
Cc1nc(NCCc2ccccc2)c2oc3ccccc3c2n1,1.9,98,1.2,69,x,82
COC(=O)[C@@H]1C[C@@H]2CC[C@@H](O)C[C@@H]2N1CC1CCCCC1,x,x,1.9,x,x,x
COc1ccc(-c2nnc(NC(=O)c3ccc(S(=O)(=O)N4CCCc5ccccc54)cc3)o2)cc1,-3.7*,63,1.1,17*,-2,3.0*
CCCCc1c2ccccc2nc2[nH]c3ccccc3c12,x,x,1.2,x,x,x
CCn1c(SCc2ccccc2)nnc1-c1ccc(S(=O)(=O)N2CCCCC2)cc1,-1,86,1.1,26*,16,100
CCn1c(SCC(=O)NCc2ccccc2)nc2c(c1=O)SC(C)C2 (centres undefined),x,95,x,87,x,92
Cc1ccc(/C=N/c2sc3c(c2C#N)CCC3)s1,1.1,94,2.3*,88,x,92
CCC(C)N1CC(O)=C(c2nc3ccccc3[nH]2)C1=N (centres undefined),-0.36,106,1.3,91,-4,93
CN(C)CCCN1C(=O)C(=O)/C(=C(/O)c2ccc3c(c2)OCO3)C1c1cccnc1 (centres undefined),x,96,1.2,96,x,106
COc1cc(-c2nc(-c3ccc(NC(=O)c4ccc5c(c4)OCO5)cc3)no2)cc(OC)c1OC,1.5,73,1.3,13*,5,28*
COc1cc(C(=O)O/N=C2\CCCc3c2ccc(OC)c3[N+](=O)[O-])cc(OC)c1OC,0.6,71,1.1,17*,x,58
CC(NC(=O)Nc1ccc(F)cc1)C(c1cccs1)N1CCCC1 (centres undefined),1.3,x,x,x,x,x
Cc1ccccc1-n1nc(C(=O)c2cccs2)cc(-c2nc3ccccc3[nH]2)c1=N,-2.9,78,1,38*,x,71
O=C(CSc1nnc(CCCO)n1-c1ccccc1)Nc1nccs1,0.33,99,1.1,95,-2,108
Cc1cc(C(=O)NNC(=S)NC(=O)/C=C/c2ccccc2Cl)n[nH]1,-0.55,80,x,36*,x,80
SMILES,Pyk2 oligo antag,Fibroblast inh,MT1-MMP txn act,H69AR growth 86K,Jurkat tox 60K,HUVEC inhibit
O=C1CN(C(=O)COC(=O)Cc2ccsc2)c2ccccc2N1,0.15,99,1.1,81,-3,91
CC(C)c1ccc(-c2c(C#N)c(N)nc(SCC(=O)N3CCCCC3)c2C#N)cc1,-0.03,72,1,63,x,28*
COc1ccccc1N=c1oc2cc(O)ccc2cc1C(N)=O,-0.75,x,0.9,x,43*,x
Cc1cc(C)n(-c2nc(SCCN(C)C)c3c4c(sc3n2)CCCC4)n1,-0.92,3.0*,1.3,2.7*,x,2.3*
C=CCOc1ccccc1/C=c1\sc2nc(=O)c(C)nn2c1=O,0.27,98,1.1,33*,-6,90
CCOc1ccccc1NC(=O)/C=C/C(N)=O,1.8,90,1.1,1.3*,x,95
Cc1ccccc1C(=O)NCc1nnc(SCC(=O)N2c3ccccc3Sc3ccccc32)n1C,0.29,96,1,101,x,86
CCOC(=O)CSC1=Nc2ccccc2C2=NC(CC(=O)NCc3ccc4c(c3)OCO4)C(=O)N12 (centres undefined),-0.37,105,1.1,100,2,86
